Like-named read-outs stand apart in the source and are kept apart here. Marks after values point to notes of the source that are not given here.
Assays:
[1] = In vitro metabolism of 2′-F-monomers in human liver S9; format: in vitro ADME; details: 10 μM, human liver S9 1 mg/ml, 37°C, 1 h
[2] = format: in vivo, Sprague Dawley rats; details: single 30 mg/kg sc; for amount excreted in bile: rat bile collected over 168 h; for amount excreted in urine: rat urine collected over 168 h
Summary of the method: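 Rats (3 male, 3 female) received a single subcutaneous 30 mg/kg dose of test GalNAc–siRNA. Liver, kidney, heart, plasma, urine and bile were sampled, with urine and bile collected over 168 h. Samples were ACN/water-precipitated, dried and dephosphorylated with calf intestinal alkaline phosphatase (pH 8.0, 37°C, 1 h). 2′-F-nucleosides were quantified by LC-MS/MS against matrix standards ([…]). Values are group means.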

HepG2 (liver) = assay: Cytotoxicity, sulforhodamine B assay, HepG2; format: cell-based, human; details: day 11, four doses
Summary of the method: (§1)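 Cells were grown 1 week in glucose- or galactose-containing medium, then seeded in 96-well plates. iCell cardiomyocytes were seeded on gelatin-coated plates and grown 5 days. Test compounds in 1:1 ethanol:water were added at each media change on days 0, 3, 7 and 10 (four doses), at up to 250 μM. Final ethanol was 2.5% at 250 μM and 1% otherwise. Total protein was read by sulforhodamine B on day 11. CC50 was fitted from triplicates.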

Caki-1 (kidney) = assay: Cytotoxicity, sulforhodamine B assay, Caki-1; format: cell-based, human; details: day 11
Summary of the method: as §1

SkMC (muscle) = assay: Cytotoxicity, sulforhodamine B assay, SkMC; format: cell-based, human; details: SkMC, day 11
Summary of the method: as §1

Molt-4 (blood) = assay: Cytotoxicity, sulforhodamine B assay, Molt-4; format: cell-based, human; details: day 11
Summary of the method: as §1

SNB-78 (CNS) = assay: Cytotoxicity, sulforhodamine B assay, SNB-78; format: cell-based, human; details: for CC50: day 11
Summary of the method: as §1

COLO 205 (intestine) = assay: Cytotoxicity, sulforhodamine B assay, COLO 205; format: cell-based, human; details: day 11
Summary of the method: as §1

[3] = test system: mitochondrial DNA (MT-CO1); assay: Mitochondrial DNA quantification by qPCR; format: cell-based, human; details: across all cell lines, at ≤4 μM, day 11
Summary of the method: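 Cells were treated as in the 11-day, four-dose cytotoxicity protocol in glucose or galactose medium. DNA was then quantified by TaqMan qPCR, with nuclear DNA measured using a succinate dehydrogenase-specific probe.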

[4] = Cytotoxicity, sulforhodamine B assay, iCell cardiomyocytes; format: cell-based; details: human, iCell cardiomyocytes (heart)
Summary of the method: as §1

[5] = Cytotoxicity, sulforhodamine B assay, HepG2; format: cell-based, human; details: human, HepG2 cells (liver), day 11, four doses
Summary of the method: as §1

[6] = Cytotoxicity, sulforhodamine B assay, Caki-1; format: cell-based, human; details: human, Caki-1 cells (kidney), day 11
Summary of the method: as §1

[7] = Cytotoxicity, sulforhodamine B assay, SkMC; format: cell-based, human; details: human, SkMC cells (muscle), CC50, SkMC, day 11
Summary of the method: as §1

[8] = Cytotoxicity, sulforhodamine B assay, Molt-4; format: cell-based, human; details: human, Molt-4 cells (blood), day 11
Summary of the method: as §1

[9] = Cytotoxicity, sulforhodamine B assay, SNB-78; format: cell-based, human; details: human, SNB-78 cells (CNS), day 11
Summary of the method: as §1

[10] = Cytotoxicity, sulforhodamine B assay, COLO 205; format: cell-based, human; details: human, COLO 205 cells (intestine), day 11
Summary of the method: as §1

[11] = test system: human cellular polymerases; details: cited from earlier work

Nc1nc2c(ncn2[C@@H]2O[C@H](CO)[C@@H](O)[C@H]2F)c(=O)[nH]1 [2′-F-G, 2′-F-guanosine]
metabolic fate of 2′-F-nucleoside [1]: stable
amount excreted in bile ([2]; ALN-TTRSC02 (ESC)): <0.0004* μg
amount excreted in bile ([2]; revusiran (STC)): 0.042 µg
% dose excreted in bile ([2]; rat bile over 168 h, ALN-TTRSC02 (ESC)): <0.0003* % dose
Cmax ([2]; rat heart, ALN-TTRSC02 (ESC)): < 500 nM
Cmax ([2]; rat heart, revusiran (STC)): < 500 nM
Cmax ([2]; rat kidney, ALN-TTRSC02 (ESC)): < 500 nM
AUClast ([2]; rat kidney, revusiran (STC)): 150 µM·h
Cmax ([2]; rat kidney, revusiran (STC)): 2600 nM
t1/2 (elimination half-life) ([2]; rat kidney, revusiran (STC)): 46.9 h
tmax ([2]; rat kidney, revusiran (STC)): 16 h
AUClast ([2]; rat liver, ALN-TTRSC02 (ESC)): 138 µM·h
tmax ([2]; rat liver, ALN-TTRSC02 (ESC)): 48 h
Cmax ([2]; rat liver, monomer liberated from ALN-TTRSC02 (ESC)): 1700 nM
Cmax ([2]; rat liver, monomer liberated from revusiran (STC)): 10800 nM
AUClast ([2]; rat liver, revusiran (STC)): 722 µM·h
tmax ([2]; rat liver, revusiran (STC)): 36 h
Cmax ([2]; rat plasma, ALN-TTRSC02 (ESC)): < 30 nM
Cmax ([2]; rat plasma, revusiran (STC)): < 30 nM
amount excreted in urine ([2]; ALN-TTRSC02 (ESC)): <0.003* μg
amount excreted in urine ([2]; revusiran (STC)): 1.3 µg
% dose excreted in urine ([2]; rat urine over 168 h, ALN-TTRSC02 (ESC)): <0.002* % dose
CC50 (HepG2 (liver); HepG2, Galactose media): 112 µM
CC50 (HepG2 (liver); HepG2, Glucose media): 115 µM
CC50 (Caki-1 (kidney); Caki-1, Galactose media): 30 µM
CC50 (Caki-1 (kidney); Caki-1, Glucose media): 32 µM
CC50 (SkMC (muscle); Galactose media): 110 µM
CC50 (SkMC (muscle); Glucose media): 127 µM
CC50 (Molt-4 (blood); Molt-4, Galactose media): 12 µM
CC50 (Molt-4 (blood); Molt-4, Glucose media): 15 µM
decrease of CC50 in galactose compared to glucose media (SNB-78 (CNS); SNB-78): 2–10 fold
CC50 (SNB-78 (CNS); SNB-78, Galactose media): 12 µM
CC50 (SNB-78 (CNS); SNB-78, Glucose media): 35 µM
CC50 (COLO 205 (intestine); COLO 205, Galactose media): 22 µM
CC50 (COLO 205 (intestine); COLO 205, Glucose media): 19 µM

Nc1ccn([C@H]2CC[C@@H](CO)O2)c(=O)n1 [ddC, 2′,3′-Dideoxycytidine]
reduction in mitochondrial DNA synthesis [3]: 70–80%
CC50 at 11 days [4]: > 250 µM
CC50 at 11 days ([5]; CC50, HepG2, Galactose media): > 20 µM
CC50 at 11 days ([5]; CC50, HepG2, Glucose media): > 20 µM
CC50 at 11 days ([6]; CC50, Caki-1, Galactose media): > 20 µM
CC50 at 11 days ([6]; CC50, Caki-1, Glucose media): > 20 µM
CC50 at 11 days ([7]; Galactose media): > 20 µM
CC50 at 11 days ([7]; Glucose media): > 20 µM
CC50 at 11 days ([8]; CC50, Molt-4, Galactose media): > 20 µM
CC50 at 11 days ([8]; CC50, Molt-4, Glucose media): 8.7 µM
CC50 at 11 days ([9]; CC50, SNB-78, Galactose media): > 20 µM
CC50 at 11 days ([9]; CC50, SNB-78, Glucose media): > 20 µM
CC50 at 11 days ([10]; CC50, COLO 205, Galactose media): > 20 µM
CC50 at 11 days ([10]; CC50, COLO 205, Glucose media): > 20 µM

C[C@@]1(F)[C@H](O)[C@@H](COP(=O)(O)OP(=O)(O)OP(=O)(O)O)O[C@H]1n1ccc(=O)[nH]c1=O [triphosphate form of Sofosbuvir]
IC50 [11]: > 200 µM

— article PMC6468299 (Nucleic Acids Research, 2019)
